Efflux pump inh = inhibitors of Candida efflux pumps in yeast, primary screen, S. cerevisiae, Nile Red, multiplex. 330,000 tested, 0.44% active. inhibition, % at 10 µM. S. cerevisiae Candida pump triplex;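 active means plate passing quality check with inhibition over a set limit, or well fluorescence over plate mean plus 4 SD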;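 further: Nile Red retained in pooled yeast measured as flow cytometry median fluorescence; 0% = buffer negative control and 100% = Enniatin B positive control; higher means more Nile Red kept so more efflux inhibition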
TAG inh = inhibitors of triacylglycerol accumulation, primary screen, cell-based, uHTS, fluorescence, H9c2. H9c2 cells, Nile Red lipid (TAG) fluorescence; cells loaded with 200 µM oleic acid. inhibition, % at 12.5 µM. 230,000 tested, 0.66% active. AID 651582, 2012;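 active means pattern-corrected inhibition of lipid staining of at least 50% with the nuclear-stain viability signal not falling by more than 50%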;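 further: 0% = DMSO wells and 100% = triacsin C control wells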
GalR3 antag = GalR3 antagonists in HEK293 cells, primary screen, cell-based, fluorescence readout; HEK293 GalR3-CNG cAMP membrane potential fluorescence; galR3 body fused to GalR1 C-terminus; Galanin receptor type 3 (Homo sapiens), O60755; AID 651719, 2012; 360,000 tested, 0.44% active; inhibition, % at 3 µM;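 active means inhibition above the screen-wide average plus 3 SD, cut at about 13% in these data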;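 further: forskolin and galanin both at EC90 stimulate the cells; cAMP rise reported by CNG channel membrane potential dye signal; 0% = forskolin plus galanin with DMSO and 100% = forskolin alone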
Target sequence (O60755 1-299 limits assumed): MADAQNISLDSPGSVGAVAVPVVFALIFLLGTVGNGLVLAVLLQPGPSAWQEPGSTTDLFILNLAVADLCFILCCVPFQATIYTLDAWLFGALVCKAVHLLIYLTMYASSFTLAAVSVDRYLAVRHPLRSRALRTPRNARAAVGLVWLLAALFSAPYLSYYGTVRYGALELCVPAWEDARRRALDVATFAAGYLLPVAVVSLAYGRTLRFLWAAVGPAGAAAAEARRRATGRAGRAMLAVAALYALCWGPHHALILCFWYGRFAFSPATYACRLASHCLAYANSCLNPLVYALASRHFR
MC4R antagonist = MC4R antagonists of cAMP signaling, primary screen, cell-based, TR-FRET, antagonist arm of biased-ligand search | MC4R-expressing cells, MTII-stimulated cAMP, LANCE TR-FRET | inhibition, % at 6.5 µM | 360,000 tested, 0.48% active | AID 540295, 2011;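 active means inhibition above its plate's cutoff, the mean of tested wells on that plate plus 3 SD, cut at about 29% in these data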;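 further: 0% = Melanotan II alone and 100% = Melanotan II plus saturating MCL0020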
Target sequence (P32245 whole entry, looked up): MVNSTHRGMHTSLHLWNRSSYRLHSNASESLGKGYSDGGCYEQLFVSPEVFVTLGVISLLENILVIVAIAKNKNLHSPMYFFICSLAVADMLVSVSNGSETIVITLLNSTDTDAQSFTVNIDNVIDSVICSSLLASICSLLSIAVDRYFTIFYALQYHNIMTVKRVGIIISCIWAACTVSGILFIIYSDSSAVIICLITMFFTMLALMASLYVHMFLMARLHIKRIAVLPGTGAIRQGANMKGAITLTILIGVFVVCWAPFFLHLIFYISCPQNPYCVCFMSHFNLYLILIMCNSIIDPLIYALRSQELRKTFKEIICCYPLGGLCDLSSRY
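Assay system: human MC4R-expressing U2OS cells; reagent: Melanotan II stimulation of cells; dosing: 6.5 µM single dose; timing: compound 30 min, challenge 1 h, detection 1 h; signal: TR-FRET cAMP assay; replicates: one well per compound, no replicates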
Calb FLC = C. albicans growth inhibition with fluconazole, primary screen, CaCi-2 strain, Alamar Blue fluorescence. C. albicans CaCi-2 (fluconazole-resistant clinical isolate) + fluconazole, 48 h. growth inhibition, % (test concentration not listed). 300,000 tested, 0.57% active. AID 1979, 2009;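 active means growth inhibition above about 58% in most replicates, limit read from the data, passing the limit was not always enough; inconclusive means exactly half the replicates above a set limit; inactive means most replicates below a set limit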;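 further: all wells also contain fluconazole at 8 µg/ml as a sub-toxic cotreatment; 0% = median of DMSO wells and 100% = median of geldanamycin control wells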
MC4R barr agon = MC4R agonists recruiting beta-arrestin, primary screen, cell-based, luminescence, agonist arm of biased-ligand search | activation, % at 8.9 µM | U2OS MC4R beta-arrestin complementation; percent of melanotan II response, DMSO zero | 360,000 tested, 0.98% active;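 active means activation above a per-plate cutoff, the mean activation of sample wells on that plate plus 3 SD, cut at about 8% in these data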
* hit, by the source's call; ? = inconclusive; / = no result shown. Sampled rows, rich in hits. Any-hit rate of the full collection: about 2.9%.

SMILES | Efflux pump inh | TAG inh | GalR3 antag | MC4R antagonist | Calb FLC | MC4R barr agon
O=C(NCCN1CCC2(CC1)C(=O)NCN2c1ccccc1)c1ccc(F)c(F)c1 | / | / | -9.9 | / | / | /
CC1C2Cc3ccc(O)cc3C1(C)CCN2CC1CC1 (centres undefined) | / | / | -4.9 | / | / | /
CN1CCC(N(C)c2nc(-c3ccc([N+](=O)[O-])cc3)nc3ccccc23)CC1 | / | 58.7* | -9.9 | 4.4 | -1.3 | 0.0
C[C@]12CC[C@H]3[C@@H](CC[C@]4(O)C[C@@H](O)CC[C@]34C=O)[C@@]1(O)CC[C@@H]2C1=CC(=O)OC1 | 0.6 | 0.6 | 15.0* | 3.3 | / | 27.3*
Cc1cccc(-n2c(/C=C/c3ccc([N+](=O)[O-])o3)nc3ccccc3c2=O)c1 | 0.1 | / | -0.8 | 13.2 | -2.2 | -1.6
O=[N+]([O-])c1ccc(C[n+]2c(-c3ccccc3)cc(-c3ccccc3)cc2-c2ccccc2)cc1 | 0.1 | -40.1 | -0.2 | 4.0 | 107.3* | -1.2
COC(=O)C1C(c2ccccc2)CC2CCC1N2C (centres undefined) | / | / | -2.7 | / | / | /
Oc1cccc2nc3ccccc3nc12 | -0.1 | / | -6.3 | -23.9 | -5.8 | -2.0
COc1ccc2c(C)c(CC(=O)N3C[C@H]4C[C@@H](C3)c3cccc(=O)n3C4)c(=O)oc2c1 | -0.2 | / | 6.5 | 6.5 | -5.0 | 0.1
CCOC(=O)C(NC(C)=O)C(OC(C)=O)c1cccc(N(CCCl)CCCl)c1 (centres undefined) | 0.0 | / | 13.2* | 6.0 | 6.3 | -1.6
CCC1(c2ccccc2)C(=O)N(C)C(=O)N(C)C1=O | 0.0 | / | 0.0 | -4.5 | -9.7 | 0.3
c1ccc(CN2CCc3nc4ccccc4cc3C2)cc1 | -0.2 | / | -11.4 | 4.7 | 76.4* | -0.7
NP(=O)(Nc1ccccc1)Nc1ccccc1 | / | -8.1 | -6.4 | 6.9 | / | -1.4
CC1OC(OC2C(O)CC(OC3C(O)CC(OC4CCC5(C)C(CCC6C5CCC5(C)C(C7=CC(=O)OC7)C(O)CC65O)C4)OC3C)OC2C)CC(O)C1O (centres undefined) | / | 7.3 | 0.0 | 0.6 | / | 26.6*
O=[N+]([O-])c1ccc(N2CCOCC2)c2c1no[n+]2[O-] | / | 121.4* | -1.2 | 20.8 | / | -0.7
CCOC(=O)[C@@H]1[C@H]2COc3ccc(Br)cc3[C@H]2N2C(=O)N(c3cccc(C)c3)C(=O)[C@]12C | -0.2 | -5.0 | -6.6 | 10.5 | / | -2.0
COc1cc2c3cc1Oc1c(OC)c(OC)cc4c1[C@H](Cc1ccc(cc1)Oc1cc(ccc1O)C[C@H]3N(C)CC2)N(C)CC4 | -0.6 | 35.0 | -5.1 | 0.3 | / | -1.0
CC(=O)OC1CC2(O)C3CCC4CC(O)CCC4(C)C3CCC2(C)C1C1=CC(=O)OC1 (centres undefined) | / | 20.7 | 21.3* | 9.8 | / | 17.4*
COc1ccc2c(CN3CC=C(c4ccccc4)CC3)cc(=O)oc2c1 | -0.1 | 1.1 | -5.9 | -3.7 | -17.4 | -2.6
CN(C)c1ccc(-[n+]2c(-c3ccccc3)cc(-c3ccccc3)cc2-c2ccccc2)cc1 | / | / | -4.3 | -11.1 | 90.4* | 8.2
Cc1ccc(-c2nc3ccccc3c(=O)n2-c2nccs2)cc1 | 0.1 | / | -3.5 | -3.0 | -2.2 | 9.2*
O=C1NC(=O)C(=C/C=C/c2coc3ccc(Br)cc3c2=O)C(=O)N1 | 3.5* | / | / | / | 0.5 | /
COC(=O)C1C(c2ccc(Cl)cc2)CC2CCC1N2C (centres undefined) | / | / | -2.6 | / | / | /
CCOc1ccc(-c2c(C)n(-c3ccc(OCC)cc3)c3[n+]2CCCCC3)cc1 | 0.3 | 26.7 | 18.7* | 12.9 | 86.7* | -1.5
Fc1ccc(CCNCc2ccc(Cl)c(Cl)c2)cc1 | 0.0 | / | -3.9 | 0.9 | -6.1 | 8.7*
SMILES | Efflux pump inh | TAG inh | GalR3 antag | MC4R antagonist | Calb FLC | MC4R barr agon
CCCCN=C[C@]12CCC(O)CC1(O)CCC1[C@@H]2CC[C@]2(C)[C@H](C3C=CC(=O)O3)CCC12O (some centres undefined) | -0.2 | / | 8.4 | -1.6 | -0.7 | 34.7*
CC(=O)OC1CC(OC2C(O)CC(OC3C(O)CC(OC4CCC5(C)C(CCC6C5CCC5(C)C(C7=CC(=O)OC7)C(O)CC65O)C4)OC3C)OC2C)OC(C)C1OC1OC(CO)C(O)C(O)C1O (centres undefined) | / | 11.1 | 34.2* | 10.9 | / | 15.3*
CCC(=NCCO)c1c(O)n(-c2ccccc2)c(=O)[nH]c1=O | 0.1 | 8.1 | -6.2 | 0.3 | -12.6 | 0.1
O=C1C2CC=CCC2C(=O)N1SC(Cl)(Cl)Cl (centres undefined) | / | / | 35.2* | / | / | /
C[C@H]1CN([C@@H](C)CO)C(=O)CCCn2cc(nn2)CO[C@@H]1CN(C)C(=O)Oc1cccc2ccccc12 | / | / | -0.4 | / | / | /
Cc1ccc(-c2cc(-c3ccccc3)cc(-c3ccccc3)[n+]2-c2ccccc2)cc1 | -0.1 | 47.8 | -7.6 | 13.6 | 86.1* | 1.9
CCc1ccc(CNCCc2ccc(F)cc2)cc1 | -0.1 | / | -4.5 | 3.4 | -22.5 | 0.5
CCOC(=O)c1ccc(-[n+]2c(-c3ccccc3)cc(-c3ccccc3)cc2-c2ccccc2)cc1 | 0.0 | / | / | / | 38.6 | /
COC(=O)C1=C(c2ccc(C(C)=O)cc2)C[C@@H]2CC[C@H]1N2C(=O)NC1Cc2ccccc2C1 | -0.1 | / | / | 2.2 | / | -0.4
Ic1ccccc1CN[C@@H]1C2CCN(CC2)[C@@H]1C(c1ccccc1)c1ccccc1 | 0.1 | 73.9* | -5.9 | -2.6 | / | 2.8
O=S(=O)(c1ccc2ccccc2c1)N1Cc2cc(Br)ccc2-n2nncc2C1 | / | / | 0.0 | / | / | /
COc1ccccc1N | / | / | -2.9 | / | / | /
CC(=O)NCC1=C(c2ccc(S(C)(=O)=O)cc2)C[C@@H]2CC[C@H]1N2CCOc1ccccc1 | / | / | -6.4 | / | / | /
C[C@H]1O[C@@H](OC2CC[C@]3(C=O)[C@H]4CC[C@]5(C)[C@@H](C6=CC(=O)OC6)CC[C@]5(O)[C@@H]4CC[C@]3(O)C2)CC2OC(C)(C)OC21 (some centres undefined) | -0.2 | / | 34.1* | -3.0 | 0.1 | 39.8*
CCCCCC[N+](=O)[O-] | -0.1 | / | 0.6 | 5.1 | / | -0.9
C[C@@H]1CNCCN1c1ccc(N2CC[C@H](O)C2)c(C#N)c1 | / | / | -4.9 | / | / | /
CC12CCC3C(CCC4(O)CC(O)CCC34C=NO)C1(O)CCC2C1=COC(=O)C1 (centres undefined) | / | 15.1 | 23.1* | 2.0 | / | 25.9*
COC(=O)[C@]12OC[C@]34C([C@@H](O)[C@@H]1O)[C@]1(C)CC(=O)C(O)=C(C)[C@@H]1C[C@H]3OC(=O)[C@H](O)[C@@H]24 (some centres undefined) | / | 65.2* | -4.2 | -3.0 | 2.3 | -2.1
O=C(O)C(Br)Br | / | / | 0.6 | / | / | /
Cc1cc(N2CCNC[C@@H]2C)ccc1N1CCN[C@@H](C)C1 | / | / | -6.9 | / | / | /
COc1ccc(CN2CCCC(C(=O)c3cccc(Cl)c3)C2)cc1 (centres undefined) | 0.1 | / | -10.4 | 4.2 | 7.3 | 9.0*

Screening results from PubChem.
